Assay outcomes as filed in PubChem BioAssay.
MrgX1 ag: agonists of human MrgX1 receptor; Q96LB2; MrgX1-HEK293 cells, Fluo-4 calcium fluorescence, agonist mode; stronger effect = higher value; B-score at 10 µM; hit rate 0.44% among 310,000;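 active means calcium response B-score plate-corrected fluorescence ratio at least 3 library SD, with starting fluorescence B-score inside 5 SD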
Target sequence (Q96LB2 whole entry, looked up): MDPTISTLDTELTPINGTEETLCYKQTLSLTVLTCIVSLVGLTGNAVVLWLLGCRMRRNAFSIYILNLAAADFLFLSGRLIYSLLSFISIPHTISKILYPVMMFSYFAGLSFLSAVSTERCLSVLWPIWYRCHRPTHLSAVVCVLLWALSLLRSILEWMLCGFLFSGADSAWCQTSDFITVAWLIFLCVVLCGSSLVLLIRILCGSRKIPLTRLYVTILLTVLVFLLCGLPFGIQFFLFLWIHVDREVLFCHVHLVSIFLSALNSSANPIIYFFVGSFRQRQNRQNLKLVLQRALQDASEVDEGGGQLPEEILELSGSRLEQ
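System: HEK293 cells stably expressing human MrgX1 receptor; Dosing: test compound in the initial addition of three; Schedule: overnight plating, then 30 min 37 °C plus 30 min room-temperature dye loading; Detection: kinetic calcium dye fluorescence, Fluo-4 NW; Controls: per-plate positive and negative controls for Z′ factor.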
RGS4 pot: RGS4 potentiation or activation; hit rate 0.92% among 310,000; HEK293 M3R/inducible RGS4, carbachol calcium flux Fluo4; stronger effect = lower value; B-score at 10 µM;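 active means B-score of the integrated calcium signal more than 4 SD below the library mean, with starting fluorescence not abnormally high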;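 further: negative B-score means reduced calcium response which marks RGS4 activation or potentiation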
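Material: Inducible-RGS4 HEK293 cells carrying M3 receptor; also added: carbachol at ECmax as muscarinic agonist stimulus; incubation: compound preincubation 20 min at room temperature before agonist; signal: Fluo4-AM (2 µM) calcium-flux fluorescence, kinetic read; measure: integrated calcium ratio converted to B score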
MrgX1 antagonist: antagonists of human MrgX1 receptor; AID 588676; hit rate 1.3% among 310,000; B-score at 10 µM; MRGX1-HEK293 calcium flux, Fluo-4, BAM8-22 antagonism; stronger effect = lower value;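 active means calcium-response B-score plate-corrected more than 3 library SD below zero, starting fluorescence within 5 deviations, no agonist response on first addition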;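 further: peak minus trough fluorescence over baseline after final BAM8-22 challenge near maximal dose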
RGS4 block: human RGS4 inhibition. AID 463165. B-score at 10 µM. HEK293 M3R/RGS4 inducible, Fluo-4 calcium flux; stronger effect = higher value; triggered by carbachol at its EC20. hit rate 0.45% among 310,000;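 active means B-score, a plate-corrected calcium signal, over three deviations above library mean, with baseline fluorescence within five deviations of library mean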;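 further: RGS4 expression induced by doxycycline in cells with stable M3 receptor; B-score is computed from the integrated fluorescence ratio over baseline after carbachol; higher B-score means a larger calcium signal and so more RGS4 inhibition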
MrgX1 PAM: human MrgX1 positive allosteric modulation, primary screen; MrgX1-HEK293, Fluo-4 calcium flux, FDSS; stronger effect = higher value; AID 588675; hit rate 0.63% among 310,000; B-score at 10 µM;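 active means plate-corrected calcium response at least 3 library SD above typical, normal starting fluorescence, not activating the receptor alone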;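 further: compound read alongside a low EC10 to EC30 dose of BAM8-22 agonist; peak minus trough fluorescence over baseline measured at the second addition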
RGS4 activ val: confirmation of RGS4 activators. HEK293 M3R/RGS4 inducible, carbachol calcium flux Fluo4. inhibition, % at 10 µM. hit rate 89% among 1,100. AID 602282. shares compounds with RGS4 pot;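 active means inhibition above 3 SD of the buffer control wells, cut at about 41% in these data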;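 further: signal is the integrated peak-minus-minimum Fluo4 fluorescence over baseline ratio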
M3R Ca counter: RGS4 activator counter-screen hit in non-induced cells; shares compounds with RGS4 pot; HEK293 M3R non-induced RGS4, Fluo4 calcium flux; after carbachol challenge at its EC90; inhibition, % at 10 µM; hit rate 82% among 1,100; AID 602283;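 active means inhibition exceeding 3 SD of buffer-only control wells, cut at about 26% in these data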;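 further: percent drop in integrated peak-minus-baseline over baseline Fluo4 ratio after carbachol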
The depositor's hits bear a star; i = inactive; / = not tested or not shown. In the library only some 3.5% were active in any assay of this set; here they are far more common.

SMILES	MrgX1 ag	RGS4 pot	MrgX1 antagonist	RGS4 block	MrgX1 PAM	RGS4 activ val	M3R Ca counter
Cc1ccccc1CC1(CO)CCCN(C(=O)c2ccc3ncccc3c2)C1 (centres undefined)	i	-10*	i	i	i	62*	84*
Cc1nnn(C23CC4CC(CC(CC(=O)Nc5ccc(C)c(C)c5)(C4)C2)C3)n1	i	i	i	i	i	/	/
COc1ccccc1C(CNC(=O)c1cccc(NS(=O)(=O)c2ccc(C)c(F)c2)c1)N(C)C (centres undefined)	i	-8.4*	i	i	i	77*	55*
COc1cc(-c2cc(=O)c3c(O)c(OC)c(OC)cc3o2)cc(OC)c1O	i	-8.3*	i	i	i	0	0
CN(CC(=O)Nc1cccc(F)c1)C(=O)c1cc(-c2ccccc2)nc2ccccc12	i	i	i	i	i	/	/
COCCCN(C(C)=O)c1nc(-c2ccc(OC)cc2)cs1	i	i	i	i	i	/	/
Cn1c(-c2ccc(F)cc2)cnc1NCc1cccc([N+](=O)[O-])c1	i	i	i	i	i	/	/
CCOc1ccc(S(=O)(=O)NC(C)(C)C)cc1-c1nc2c(C(C)(C)C)nn(C)c2c(=O)[nH]1	i	-10*	i	i	i	76*	46*
CCN1CCN(c2nc(-c3ccccc3)c3ccccc3n2)CC1	i	-8.6*	i	i	i	82*	40*
COc1cccc(OC)c1C(=O)Nc1cccc2c1CCCC2	i	i	i	i	i	/	/
CCOC(=O)C1CCCN(C(=O)c2cc(-c3ccc(C)cc3)nc3ccccc23)C1 (centres undefined)	i	-9.1*	i	i	i	48*	0
c1ccc(OCCCCN2CCCCC2)cc1	i	i	i	i	i	/	/
CN1C2CCC1CC(NC(=O)CSc1ccc(Cl)cc1)C2 (centres undefined)	i	-9*	i	i	i	59*	0
O=C1NC(=S)N/C1=C/c1cccc2ccccc12	i	i	i	i	i	/	/
Cc1ccc(NC(=O)C2C3/C=C\CCCCC32)cc1 (centres undefined)	i	i	i	i	i	/	/
CSCC[C@H](NC(=O)C1CCC(CNC(=O)[C@@H]2CCCN2C(=O)OC(C)(C)C)CC1)C(=O)O (some centres undefined)	i	i	i	i	i	/	/
Cc1cc(=O)n2c3ccccc3n(CC(O)CN3CCN(Cc4ccccc4)CC3)c2c1C#N (centres undefined)	i	-10*	i	i	i	74*	43*
O=c1c2ccccc2nc(/C=C/c2cccnc2)n1CCc1ccccc1	i	-9.7*	i	i	i	56*	0
CC(/C=N/NC(=O)CNc1n[nH]c(=O)[nH]c1=O)c1ccccc1 (centres undefined)	i	i	i	i	i	/	/
Cc1ccc(NC(=O)CSc2ncn(-c3ccccc3)n2)cc1C	i	i	i	i	i	/	/
O=c1[nH]c2ccccc2cc1CN(Cc1cccnc1)S(=O)(=O)c1ccc(Cl)cc1	i	-7.8*	i	i	7.3*	73*	30*
CCOC(=O)c1sc2nc(C)nc(NCc3ccc(F)cc3)c2c1C	i	i	i	i	i	/	/
CCOc1cccc(OCCCCN2CCCCC2)c1	i	-7.9*	i	i	i	80*	37*
CCCCCCCCOC(=O)C1=C(C)Nc2nnnn2C1c1cccs1 (centres undefined)	i	-11*	i	i	i	90*	75*
CC1(C)OC2C(O1)[C@@H](CO)O[C@H]2n1cnc2c(N)ncnc21 (some centres undefined)	i	i	i	i	i	/	/
O=C(NCCc1ccc(F)cc1)c1cccc(NC(=O)c2ccccc2)c1	i	-7.7*	i	i	i	56*	0
COc1ccc(NC(=O)CN(C)C(=O)CCCSc2nc3ccccc3[nH]2)cc1	i	i	i	i	i	/	/
